Measured values as given in ChEMBL document CHEMBL2010780, “Pyridine Carboxamides: Potent Palm Site Inhibitors of HCV NS5B Polymerase” (ACS Med Chem Lett, 2010).
Calls of active or inactive are those of the source. The calls are words filed in the database; no cut-off is given here.

Columns and labels:
[1] = test system: Hepatitis C virus; assay: Antiviral activity against Hepatitis C virus genotype 1b Con1 infected in human HuH7 cells assessed as inhibition of viral RNA replication after 3 by real time PCR analysis; assay type: functional, organism-based, Hepacivirus hominis, Huh-7
Method in brief: (§1)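 Each value is the mean of duplicate experiments run on two separate weighings of compound.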

[2] = Inhibition of Hepatitis C virus genotype 1b Con1 NS5B Cdelta21 polymerase assessed as incorporation of [33P]-CTP into heteropolymer RNA template after 2 hrs; set-up: species or system Hepacivirus hominis; conditions: Con1, 2 h; method in brief: as §1
[3] = Cytotoxicity against human HuH7 cells after 3 days by MTS assay; assay type: cell-based, Huh-7; method in brief: as §1
[4] = Ratio of CC50 for human HuH7 cells to EC50 for Hepatitis C virus genotype 1b Con1; set-up: species or system Huh-7
[5] = test system: Hepatitis C virus genotype 2; assay: Inhibition of Hepatitis C virus genotype 2 NS5B Cdelta21 polymerase up to 10 uM
[6] = test system: Hepatitis C virus; assay: Ratio of IC50 for Hepatitis C virus genotype 1b Con1 NS5B Cdelta21 polymerase palm site 1 G554D mutant to IC50 for Hepatitis C virus genotype 1b Con1 NS5B Cdelta21 polymerase; set-up: species or system Hepacivirus hominis
[7] = test system: Hepatitis C virus; assay: Ratio of IC50 for Hepatitis C virus genotype 1b Con1 NS5B Cdelta21 polymerase palm site 2 C316N mutant to IC50 for Hepatitis C virus genotype 1b Con1 NS5B Cdelta21 polymerase; set-up: species or system Hepacivirus hominis
[8] = test system: Hepatitis C virus genotype 4; assay: Inhibition of Hepatitis C virus genotype 4 NS5B Cdelta21 polymerase up to 10 uM
[9] = test system: Hepacivirus hominis; assay: Ratio of IC50 for Hepatitis C virus subtype 1a H77 NS5B Cdelta21 polymerase to IC50 for Hepatitis C virus genotype 1b Con1 NS5B Cdelta21 polymerase
[10] = test system: Hepatitis C virus genotype 3; assay: Inhibition of Hepatitis C virus genotype 3 NS5B Cdelta21 polymerase up to 10 uM
[11] = test system: Hepatitis C virus; assay: Ratio of IC50 for Hepatitis C virus genotype 1b Con1 NS5B Cdelta21 polymerase palm site 2 C316Y mutant to IC50 for Hepatitis C virus genotype 1b Con1 NS5B Cdelta21 polymerase; set-up: species or system Hepacivirus hominis
[12] = test system: Hepatitis C virus; assay: Ratio of IC50 for Hepatitis C virus genotype 1b Con1 NS5B Cdelta21 polymerase thumb site 2 M423T mutant to IC50 for Hepatitis C virus genotype 1b Con1 NS5B Cdelta21 polymerase; set-up: species or system Hepacivirus hominis
[13] = test system: Hepatitis C virus; assay: Ratio of IC50 for Hepatitis C virus genotype 1b Con1 NS5B Cdelta21 polymerase thumb site 1 P495L mutant to IC50 for Hepatitis C virus genotype 1b Con1 NS5B Cdelta21 polymerase; set-up: species or system Hepacivirus hominis
[14] = test system: Hepacivirus hominis; assay: Ratio of IC50 for Hepatitis C virus subtype 1b BK NS5B Cdelta21 polymerase to IC50 for Hepatitis C virus genotype 1b Con1 NS5B Cdelta21 polymerase
[15] = test system: Hepatitis C virus; assay: Ratio of IC50 for Hepatitis C virus genotype 1b Con1 NS5B Cdelta21 polymerase palm site 1 M414T mutant to IC50 for Hepatitis C virus genotype 1b Con1 NS5B Cdelta21 polymerase; set-up: species or system Hepacivirus hominis
[16] = test system: Hepatitis C virus; assay: Inhibition of Hepatitis C virus genotype 1b Con1 NS5B Cdelta21 polymerase-mediated RNA synthesis at initiation phase after 15 mins by primer extension assay; conditions: Hepacivirus hominis
[17] = test system: Hepatitis C virus; assay: Inhibition of Hepatitis C virus genotype 1b Con1 NS5B Cdelta21 polymerase-mediated RNA synthesis at elongation phase after 22 hrs by single round elongation assay; conditions: Hepacivirus hominis
Method in brief: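 Single-cycle assay measuring elongation from NS5B enzyme–primer–template complexes that were preformed before elongation.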

[18] = Hepatitis C virus, Con1, Huh-7, read-out: EC50

Structure (SMILES) | EC50 [1, 18] | IC50 [2] | CC50 at 72 h [3] | Ratio CC50/EC50 [4] | inhibition [5] | Ratio IC50 [6] | Ratio IC50 [7] | inhibition [8] | Ratio IC50 [9] | inhibition [10] | Ratio IC50 [11] | Ratio IC50 [12] | Ratio IC50 [13] | Ratio IC50 [14] | Ratio IC50 [15] | inhibition [16] | inhibition [17] | EC50 ([1]; huh-7)
Cc1ncccc1C(=O)Nc1ccc(C(C)C)cc1N1CCN(c2cnccn2)CC1 | 2800 nM | 520 nM | 22 µM | 10 |  |  |  |  |  |  |  |  |  |  |  |  |  | 
Cc1ncccc1C(=O)Nc1ccc(C(C)C)cc1N1CCN(c2ncnc3[nH]ccc23)CC1 | 3000 nM | 32 nM | > 10 µM |  | inactive | 8 | 4 | inactive | 270 | inactive | >300 | 1 | 1 | 27 | 27 |  |  | 
Cc1ncccc1C(=O)Nc1ccc(C(C)C)cc1N1CCN(c2ncnc3ccsc23)CC1 | 700 nM | 14 nM | 15 µM | >20 | inactive | 4 | 3 | inactive | 140 | inactive | >300 | 1 | 1 | 14 | 21 | Active | inactive | 
CC(C)(C)CC[C@@]1(C)CC(C2=NS(=O)(=O)c3cc(NS(C)(=O)=O)ccc3N2)=C(O)c2ccccc21 |  |  |  |  | inactive | 100 | 1 | inactive | 1 | inactive | 3 | 1 | 1 | 1 | 1 |  |  | 
CNC(=O)c1c(-c2ccc(F)cc2)oc2cc(N(CCO)S(C)(=O)=O)c(C3CC3)cc12 [NESBUVIR] |  |  |  |  | inactive | 1 | 3 | inactive | 1 | inactive | 50 | 1 | 1 | 6 | 1.5 |  |  | 
Cc1c(F)cc(F)cc1C(=O)Nc1ccc(C(C)C)cc1N1CCN(c2cnccn2)CC1 |  | 540 nM | 20 µM |  |  |  |  |  |  |  |  |  |  |  |  |  |  | ND(toxic)
